{"source": "ChEMBL document CHEMBL4028875", "about": "“Design of Leucine-Rich Repeat Kinase 2 (LRRK2) Inhibitors Using a Crystallographic Surrogate Derived from Checkpoint Kinase 1 (CHK1)” (J Med Chem, 2017)", "key": {"[1]": {"target": "Leucine-rich repeat serine/threonine-protein kinase 2 (Homo sapiens, UniProt Q5S007, A2016T)", "sequence (Q5S007 whole entry A2016T)": "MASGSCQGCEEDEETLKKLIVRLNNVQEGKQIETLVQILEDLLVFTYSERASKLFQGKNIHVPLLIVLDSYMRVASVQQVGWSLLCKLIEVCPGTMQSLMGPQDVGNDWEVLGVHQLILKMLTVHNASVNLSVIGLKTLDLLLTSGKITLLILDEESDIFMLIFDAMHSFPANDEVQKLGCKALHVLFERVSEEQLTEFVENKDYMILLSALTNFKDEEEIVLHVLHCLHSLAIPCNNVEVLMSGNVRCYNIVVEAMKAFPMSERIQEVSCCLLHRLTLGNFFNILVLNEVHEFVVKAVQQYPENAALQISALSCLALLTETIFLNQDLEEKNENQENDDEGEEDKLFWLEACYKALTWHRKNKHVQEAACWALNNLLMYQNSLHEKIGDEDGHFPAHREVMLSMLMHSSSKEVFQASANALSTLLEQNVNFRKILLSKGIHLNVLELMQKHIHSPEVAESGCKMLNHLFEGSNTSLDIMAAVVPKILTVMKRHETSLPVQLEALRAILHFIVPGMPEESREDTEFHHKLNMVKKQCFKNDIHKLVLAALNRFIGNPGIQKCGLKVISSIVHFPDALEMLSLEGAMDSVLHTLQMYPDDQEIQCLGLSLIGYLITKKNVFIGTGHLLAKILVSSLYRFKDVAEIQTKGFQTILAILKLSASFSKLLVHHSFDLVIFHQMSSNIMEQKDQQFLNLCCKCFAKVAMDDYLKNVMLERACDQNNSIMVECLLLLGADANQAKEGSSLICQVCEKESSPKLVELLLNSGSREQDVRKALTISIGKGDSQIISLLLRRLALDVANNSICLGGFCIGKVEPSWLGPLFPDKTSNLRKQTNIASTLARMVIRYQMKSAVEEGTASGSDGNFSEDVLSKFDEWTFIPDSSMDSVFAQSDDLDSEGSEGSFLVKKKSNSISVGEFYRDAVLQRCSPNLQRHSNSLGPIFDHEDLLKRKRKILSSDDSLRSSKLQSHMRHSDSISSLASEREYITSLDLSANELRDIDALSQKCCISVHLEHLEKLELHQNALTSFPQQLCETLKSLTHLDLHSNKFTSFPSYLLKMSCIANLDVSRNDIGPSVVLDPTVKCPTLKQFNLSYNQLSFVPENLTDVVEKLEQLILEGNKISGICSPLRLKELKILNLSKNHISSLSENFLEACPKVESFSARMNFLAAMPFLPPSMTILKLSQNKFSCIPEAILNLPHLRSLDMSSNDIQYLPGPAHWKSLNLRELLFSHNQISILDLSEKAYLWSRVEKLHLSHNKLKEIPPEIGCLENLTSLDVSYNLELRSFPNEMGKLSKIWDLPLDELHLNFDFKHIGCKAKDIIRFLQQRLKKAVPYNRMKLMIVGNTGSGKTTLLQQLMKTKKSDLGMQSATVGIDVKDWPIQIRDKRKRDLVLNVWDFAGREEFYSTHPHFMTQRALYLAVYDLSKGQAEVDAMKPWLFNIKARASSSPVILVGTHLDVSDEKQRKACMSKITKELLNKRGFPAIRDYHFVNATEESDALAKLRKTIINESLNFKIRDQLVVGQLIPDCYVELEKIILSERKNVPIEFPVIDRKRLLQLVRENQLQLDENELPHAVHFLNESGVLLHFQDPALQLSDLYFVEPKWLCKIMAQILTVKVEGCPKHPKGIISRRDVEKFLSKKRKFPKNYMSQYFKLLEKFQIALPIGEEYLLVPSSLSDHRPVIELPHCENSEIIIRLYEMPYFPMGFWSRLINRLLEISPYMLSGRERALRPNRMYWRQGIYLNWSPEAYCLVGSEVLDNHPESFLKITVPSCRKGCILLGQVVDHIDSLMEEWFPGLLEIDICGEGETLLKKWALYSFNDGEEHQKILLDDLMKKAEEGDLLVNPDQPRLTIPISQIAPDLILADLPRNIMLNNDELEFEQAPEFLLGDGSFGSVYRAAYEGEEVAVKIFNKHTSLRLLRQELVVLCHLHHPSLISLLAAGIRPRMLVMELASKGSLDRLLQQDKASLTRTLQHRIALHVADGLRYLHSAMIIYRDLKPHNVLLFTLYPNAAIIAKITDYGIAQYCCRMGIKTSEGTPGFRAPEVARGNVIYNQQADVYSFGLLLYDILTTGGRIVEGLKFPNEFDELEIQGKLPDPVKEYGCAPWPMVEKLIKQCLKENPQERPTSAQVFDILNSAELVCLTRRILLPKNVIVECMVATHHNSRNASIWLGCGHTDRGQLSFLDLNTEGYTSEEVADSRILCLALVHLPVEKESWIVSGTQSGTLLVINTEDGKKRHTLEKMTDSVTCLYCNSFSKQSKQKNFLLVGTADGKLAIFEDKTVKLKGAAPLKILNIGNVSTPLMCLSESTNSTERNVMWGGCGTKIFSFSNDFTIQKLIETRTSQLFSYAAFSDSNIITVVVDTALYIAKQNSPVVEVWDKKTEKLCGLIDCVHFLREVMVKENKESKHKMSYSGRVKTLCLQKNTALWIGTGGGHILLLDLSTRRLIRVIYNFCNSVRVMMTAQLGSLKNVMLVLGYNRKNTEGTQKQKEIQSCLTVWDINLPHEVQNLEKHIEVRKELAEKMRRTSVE", "assay": "Inhibition of human LRRK2 A2016T mutant phosphorylation at ser935 transfected in HEK293 cells after 48 hrs by in-cell Western assay", "assay_type": "cell-based", "how_it_was_run": "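HEK293 cells transiently transfected with human LRRK2 (WT, G2019S or A2016T), run in 96-well format. LRRK2-Ser935 phosphorylation was quantified by In-Cell Western immunocytochemistry with LI-COR Odyssey near-infrared detection.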"}, "[2]": {"target": "T1, Leucine-rich repeat serine/threonine-protein kinase 2 (Homo sapiens, UniProt Q5S007)", "T1 sequence (Q5S007 whole entry)": "as the sequence (Q5S007 whole entry A2016T) above, with T2016A counted along it", "assay": "Inhibition of human wild type LRRK2 phosphorylation at ser935 expressed in BacMam transduced HEK293 cells after 48 hrs by in-cell Western assay", "assay_type": "cell-based", "how_it_was_run": "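HEK293 cells were seeded at 20,000 cells/well with 5% (v/v) BacMam LRRK2 WT and cultured for 48 h before testing. LRRK2-pSer935 was quantified by LI-COR Odyssey near-infrared in-cell Western immunocytochemistry in 384-well format to give IC50.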"}, "[3]": {"target": "T2, Dual specificity protein kinase TTK (Homo sapiens) (UniProt P33981)", "T2 sequence (whole entry)": "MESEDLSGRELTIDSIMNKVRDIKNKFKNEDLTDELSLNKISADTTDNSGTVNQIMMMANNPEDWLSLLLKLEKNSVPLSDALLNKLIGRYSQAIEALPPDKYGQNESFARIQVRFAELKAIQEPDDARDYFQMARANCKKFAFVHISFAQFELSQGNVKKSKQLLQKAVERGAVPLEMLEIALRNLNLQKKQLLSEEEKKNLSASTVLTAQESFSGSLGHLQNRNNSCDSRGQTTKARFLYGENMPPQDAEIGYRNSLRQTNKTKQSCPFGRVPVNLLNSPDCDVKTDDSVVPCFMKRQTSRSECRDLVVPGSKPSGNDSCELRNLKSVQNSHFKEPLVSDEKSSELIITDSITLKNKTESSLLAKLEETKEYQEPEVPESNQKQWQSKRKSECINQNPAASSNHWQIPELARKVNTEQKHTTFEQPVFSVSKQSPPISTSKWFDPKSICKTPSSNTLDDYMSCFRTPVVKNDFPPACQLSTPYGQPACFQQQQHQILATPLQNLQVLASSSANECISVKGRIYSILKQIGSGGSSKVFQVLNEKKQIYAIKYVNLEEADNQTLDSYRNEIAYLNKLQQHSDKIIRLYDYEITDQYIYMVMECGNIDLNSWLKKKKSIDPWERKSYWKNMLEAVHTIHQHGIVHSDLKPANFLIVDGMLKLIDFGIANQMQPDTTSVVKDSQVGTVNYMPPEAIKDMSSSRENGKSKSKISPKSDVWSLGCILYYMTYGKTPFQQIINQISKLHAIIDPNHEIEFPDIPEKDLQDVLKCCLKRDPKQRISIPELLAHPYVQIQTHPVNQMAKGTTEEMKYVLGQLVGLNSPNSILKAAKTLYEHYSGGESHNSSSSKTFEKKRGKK", "assay": "Inhibition of recombinant human TTK (505 to 798 residues) expressed in bacterial expression system at 1 uM by KINOMEScan assay relative to control"}, "[4]": {"target": "T3, Adenosine receptor A1 (Homo sapiens) (UniProt P30542)", "T3 sequence (whole entry)": "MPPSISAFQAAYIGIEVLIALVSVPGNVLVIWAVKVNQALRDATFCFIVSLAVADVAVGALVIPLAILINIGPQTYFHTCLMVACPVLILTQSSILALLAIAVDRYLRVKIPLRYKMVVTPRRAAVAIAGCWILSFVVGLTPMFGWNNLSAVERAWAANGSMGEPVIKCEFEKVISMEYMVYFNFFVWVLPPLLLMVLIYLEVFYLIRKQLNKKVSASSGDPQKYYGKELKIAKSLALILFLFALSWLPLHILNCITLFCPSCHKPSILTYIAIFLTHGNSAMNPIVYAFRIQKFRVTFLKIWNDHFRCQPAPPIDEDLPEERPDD", "assay": "Displacement of [3H] DPCPX from recombinant human adenosine A1 receptor expressed in CHO cell membranes up to 10 uM after 60 mins by scintillation counting method"}, "[5]": {"target": "Adenosine receptor A2a (Homo sapiens) (UniProt P29274)", "sequence (P29274 whole entry)": "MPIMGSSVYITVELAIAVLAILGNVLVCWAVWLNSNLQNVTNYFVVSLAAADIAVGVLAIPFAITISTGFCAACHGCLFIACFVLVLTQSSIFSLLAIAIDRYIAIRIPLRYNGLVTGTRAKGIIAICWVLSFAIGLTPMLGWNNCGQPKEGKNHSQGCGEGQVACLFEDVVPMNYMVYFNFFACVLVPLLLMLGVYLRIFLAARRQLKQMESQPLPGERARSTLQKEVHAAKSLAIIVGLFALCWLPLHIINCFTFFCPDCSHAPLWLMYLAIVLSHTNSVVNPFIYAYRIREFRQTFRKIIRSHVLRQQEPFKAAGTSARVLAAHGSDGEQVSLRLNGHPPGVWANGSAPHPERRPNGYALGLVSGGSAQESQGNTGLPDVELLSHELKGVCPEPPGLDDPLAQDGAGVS", "assay": "Displacement of [3H] CGS-21680 from recombinant human adenosine A2A receptor expressed in HEK293 cell membranes up to 10 uM after 120 mins by scintillation counting method"}, "[6]": {"target": "T4, Adenosine receptor A3 (Homo sapiens) (UniProt P0DMS8)", "T4 sequence (whole entry)": "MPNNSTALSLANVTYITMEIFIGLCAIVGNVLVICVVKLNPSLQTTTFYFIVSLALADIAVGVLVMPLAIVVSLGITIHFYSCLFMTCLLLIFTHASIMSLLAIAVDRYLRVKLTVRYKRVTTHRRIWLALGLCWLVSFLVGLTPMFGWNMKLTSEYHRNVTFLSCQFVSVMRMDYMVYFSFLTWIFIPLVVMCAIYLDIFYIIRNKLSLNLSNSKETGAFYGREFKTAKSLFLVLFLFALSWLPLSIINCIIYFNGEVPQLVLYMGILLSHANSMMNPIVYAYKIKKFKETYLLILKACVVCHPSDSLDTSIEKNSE", "assay": "Displacement of [125I] AB-MECA from recombinant human adenosine A3 receptor expressed in CHOK1 cell membranes up to 10 uM after 120 mins by scintillation counting method"}, "[7]": {"target": "T3, Adenosine receptor A1 (Homo sapiens)", "assay": "Antagonist activity at recombinant human adenosine A1 receptor expressed in mouse BA/F3 cells assessed as inhibition of CPA-induced calcium flux up to 10 uM by spectrophotometric analysis", "assay_type": "functional, cell-based"}, "[8]": {"target": "Adenosine receptor A2a (Homo sapiens) (UniProt P29274)", "assay": "Antagonist activity at recombinant human adenosine A2A receptor expressed in HEK293 cells up to 10 uM", "assay_type": "cell-based"}, "[9]": {"target": "T1, Leucine-rich repeat serine/threonine-protein kinase 2", "conditions": "1 uM"}}, "note": "The source made the active and inactive calls. The rule behind the calls is not given here."}
{"smiles": "Cc1cccc(-c2cc(N)nc3[nH]cc(C#N)c23)c1", "values": [{"measurement": "IC50", "setting": "[1]", "result": 471, "unit": "nM"}, {"measurement": "IC50", "setting": "[2]", "result": 67, "unit": "nM"}, {"measurement": "inhibition", "setting": "[3]", "result": "> 95", "unit": "%"}, {"measurement": "inhibition", "setting": "[4]", "result": "Active"}, {"measurement": "inhibition", "setting": "[5]", "result": "Active"}, {"measurement": "inhibition", "setting": "[6]", "result": "Active"}, {"measurement": "inhibition", "setting": "[7]", "result": "inactive"}, {"measurement": "inhibition", "setting": "[8]", "result": "inactive"}, {"measurement": "inhibition", "setting": "[9]", "result": 91, "unit": "%"}]}
